The target in data set [1] is Macrophage metalloelastase (Homo sapiens, UniProt P39900). Description: Inhibition of recombinant human MMP12 catalytic domain using Mca-PLGL-DpaAR-NH2 as substrate by fluorescence spectrophotometric method. A digest of the protocol:
(§1)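 Enzymes and their substrates were obtained as in earlier work, and inhibition was run by a previously reported protocol. Ki values were measured in triplicate.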

Data set [2] deals with Neutrophil collagenase (Homo sapiens, UniProt P22894). Put plainly: Inhibition of recombinant human MMP8 catalytic domain (Phe99 to Gln269 residues) expressed in Escherichia coli using McaKPLGL-Dpa-AR-NH2 as substrate by fluorescence spectrophotometric method. A digest of the protocol:
as §1

Data set [3] concerns the target Disintegrin and metalloproteinase domain-containing protein 17 (Homo sapiens, UniProt P78536). Description: Inhibition of recombinant human C-terminal His6-tagged ADAM17 (Arg215 to Asn671 residues) expressed in baculovirus infected Sf21 cells using Mca-PLAQAV-Dpa-RSSSR-NH2 as substrate by fluorescence spectrophotometric method. A digest of the protocol: as §1
Data set [4] concerns the target T1, Interstitial collagenase (Homo sapiens) (UniProt P03956).
T1 sequence (whole entry): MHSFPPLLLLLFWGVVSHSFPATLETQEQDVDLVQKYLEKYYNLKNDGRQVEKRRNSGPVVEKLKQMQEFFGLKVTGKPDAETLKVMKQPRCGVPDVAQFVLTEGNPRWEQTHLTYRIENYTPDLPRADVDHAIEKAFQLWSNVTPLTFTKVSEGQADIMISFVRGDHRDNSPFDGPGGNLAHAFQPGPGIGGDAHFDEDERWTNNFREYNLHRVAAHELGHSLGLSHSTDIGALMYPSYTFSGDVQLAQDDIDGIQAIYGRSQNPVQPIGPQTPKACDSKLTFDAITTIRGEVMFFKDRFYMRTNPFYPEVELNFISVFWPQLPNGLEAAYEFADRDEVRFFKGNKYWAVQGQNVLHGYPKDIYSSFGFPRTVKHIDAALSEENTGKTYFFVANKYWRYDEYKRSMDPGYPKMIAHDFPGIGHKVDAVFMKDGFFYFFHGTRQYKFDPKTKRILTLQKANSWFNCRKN
Description: Inhibition of recombinant human MMP1 catalytic domain (Phe100 to Gln268 residues) expressed in Escherichia coli at 10 uM using McaKPLGL-Dpa-AR-NH2 as substrate by fluorescence spectrophotometric method. A digest of the protocol: (§2)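 Single inhibitor concentration of 10 μM, reported as percent inhibition. Enzymes and substrates as in earlier work, with inhibition run by a previously reported protocol.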

In data set [5] the target is Stromelysin-1 (Homo sapiens) (UniProt P08254). Description: Inhibition of recombinant human MMP3 catalytic domain expressed in Escherichia coli at 10 uM using MOCAc-Arg-Pro-LysPro-Val-Glu-Nva-Trp-Arg-Lys(Dnp)-NH2 as substrate by fluorescence spectrophotometric method relative to control. The procedure, abridged:
as §2

Data set [6] concerns the target T2, Matrilysin (Homo sapiens) (UniProt P09237).
T2 sequence (whole entry): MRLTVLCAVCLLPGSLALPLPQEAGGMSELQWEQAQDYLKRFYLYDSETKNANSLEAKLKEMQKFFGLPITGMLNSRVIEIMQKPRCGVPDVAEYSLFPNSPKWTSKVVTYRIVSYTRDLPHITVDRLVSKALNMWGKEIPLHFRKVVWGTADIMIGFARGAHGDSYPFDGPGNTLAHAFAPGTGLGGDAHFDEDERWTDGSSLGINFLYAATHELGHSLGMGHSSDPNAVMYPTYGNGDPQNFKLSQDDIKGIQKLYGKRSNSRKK
Put plainly: Inhibition of recombinant human MMP7 expressed in Escherichia coli using MOCAc-Pro-Leu-Gly-Leu-A2pr(Dnp)-Ala-Arg-NH2 as substrate at 10 uM by fluorescence spectrophotometric method. The procedure, abridged: as §2

Data set [7] deals with Matrix metalloproteinase-9 (Homo sapiens) (UniProt P14780). Put plainly: Inhibition of recombinant human MMP9 catalytic domain (Phe107 to Pro449 residues) expressed in Escherichia coli using MOCAc-Pro-Leu-Gly-Leu-A2pr(Dnp)-Ala-Arg-NH2 as substrate at 10 uM by fluorescence spectrophotometric method relative to control. The procedure, abridged: as §2
Sequence of Matrix metalloproteinase-9 (Homo sapiens) (P14780 whole entry, the tested form may be a part): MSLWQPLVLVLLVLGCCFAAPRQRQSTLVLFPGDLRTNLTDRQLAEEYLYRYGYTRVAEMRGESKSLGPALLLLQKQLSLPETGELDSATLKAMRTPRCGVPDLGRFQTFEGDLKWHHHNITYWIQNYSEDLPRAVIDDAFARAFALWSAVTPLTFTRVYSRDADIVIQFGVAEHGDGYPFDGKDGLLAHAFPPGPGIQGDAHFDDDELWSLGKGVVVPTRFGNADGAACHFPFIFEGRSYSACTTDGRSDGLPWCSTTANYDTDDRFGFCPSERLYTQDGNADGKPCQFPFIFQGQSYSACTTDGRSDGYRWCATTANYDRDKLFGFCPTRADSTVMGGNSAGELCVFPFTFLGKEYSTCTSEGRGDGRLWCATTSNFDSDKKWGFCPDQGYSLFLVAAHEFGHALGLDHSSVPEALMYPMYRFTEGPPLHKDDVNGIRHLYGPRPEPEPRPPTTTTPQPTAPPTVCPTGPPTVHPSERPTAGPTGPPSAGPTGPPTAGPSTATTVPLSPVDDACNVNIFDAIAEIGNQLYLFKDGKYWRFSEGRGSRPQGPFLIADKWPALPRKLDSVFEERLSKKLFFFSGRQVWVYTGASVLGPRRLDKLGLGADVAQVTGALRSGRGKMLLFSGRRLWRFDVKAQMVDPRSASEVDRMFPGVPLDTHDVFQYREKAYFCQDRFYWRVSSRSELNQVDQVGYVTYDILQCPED
In data set [8] the target is Matrix metalloproteinase-14 (Homo sapiens) (UniProt P50281). Description: Inhibition of recombinant human MMP14 catalytic domain (89 to 265 residues) expressed in Escherichia coli using MOCAc-Pro-Leu-Gly-Leu-A2pr(Dnp)-Ala-Arg-NH2 as substrate at 10 uM by fluorescence spectrophotometric method relative to control. The procedure, abridged: as §2
The target in data set [9] is T3, Disintegrin and metalloproteinase domain-containing protein 9 (Homo sapiens) (UniProt Q13443).
T3 sequence (whole entry): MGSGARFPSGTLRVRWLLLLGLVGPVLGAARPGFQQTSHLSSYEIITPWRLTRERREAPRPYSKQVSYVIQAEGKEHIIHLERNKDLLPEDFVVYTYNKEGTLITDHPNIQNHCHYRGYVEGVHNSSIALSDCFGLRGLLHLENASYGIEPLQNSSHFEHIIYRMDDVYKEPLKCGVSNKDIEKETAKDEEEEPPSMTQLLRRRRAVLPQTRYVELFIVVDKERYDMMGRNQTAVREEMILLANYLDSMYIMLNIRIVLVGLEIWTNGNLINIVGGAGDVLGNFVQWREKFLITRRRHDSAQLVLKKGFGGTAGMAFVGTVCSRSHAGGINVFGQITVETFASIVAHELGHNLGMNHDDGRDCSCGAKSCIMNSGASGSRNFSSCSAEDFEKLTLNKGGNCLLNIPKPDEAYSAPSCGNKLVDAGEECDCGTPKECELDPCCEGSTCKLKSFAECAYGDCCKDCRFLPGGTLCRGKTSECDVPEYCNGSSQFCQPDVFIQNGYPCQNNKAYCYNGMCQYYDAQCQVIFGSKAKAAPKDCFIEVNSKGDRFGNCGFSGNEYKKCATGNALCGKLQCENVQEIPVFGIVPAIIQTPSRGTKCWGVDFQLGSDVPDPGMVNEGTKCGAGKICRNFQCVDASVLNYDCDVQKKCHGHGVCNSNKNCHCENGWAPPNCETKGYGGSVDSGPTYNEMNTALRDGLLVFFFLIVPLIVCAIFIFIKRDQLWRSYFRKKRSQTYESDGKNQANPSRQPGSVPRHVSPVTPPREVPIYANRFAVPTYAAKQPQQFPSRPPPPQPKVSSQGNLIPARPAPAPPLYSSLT
Description: Inhibition of recombinant human C-terminal His10-tagged ADAM9 (Ala206 to Asp697 residues) expressed in mouse cells using McaPLAQAV-Dpa-RSSSR-NH2 as substrate at 10 uM by fluorescence spectrophotometric method relative to control. The procedure, abridged:
as §2

Data set [10] concerns the target T4, Disintegrin and metalloproteinase domain-containing protein 10 (Homo sapiens, UniProt O14672).
T4 sequence (O14672 whole entry): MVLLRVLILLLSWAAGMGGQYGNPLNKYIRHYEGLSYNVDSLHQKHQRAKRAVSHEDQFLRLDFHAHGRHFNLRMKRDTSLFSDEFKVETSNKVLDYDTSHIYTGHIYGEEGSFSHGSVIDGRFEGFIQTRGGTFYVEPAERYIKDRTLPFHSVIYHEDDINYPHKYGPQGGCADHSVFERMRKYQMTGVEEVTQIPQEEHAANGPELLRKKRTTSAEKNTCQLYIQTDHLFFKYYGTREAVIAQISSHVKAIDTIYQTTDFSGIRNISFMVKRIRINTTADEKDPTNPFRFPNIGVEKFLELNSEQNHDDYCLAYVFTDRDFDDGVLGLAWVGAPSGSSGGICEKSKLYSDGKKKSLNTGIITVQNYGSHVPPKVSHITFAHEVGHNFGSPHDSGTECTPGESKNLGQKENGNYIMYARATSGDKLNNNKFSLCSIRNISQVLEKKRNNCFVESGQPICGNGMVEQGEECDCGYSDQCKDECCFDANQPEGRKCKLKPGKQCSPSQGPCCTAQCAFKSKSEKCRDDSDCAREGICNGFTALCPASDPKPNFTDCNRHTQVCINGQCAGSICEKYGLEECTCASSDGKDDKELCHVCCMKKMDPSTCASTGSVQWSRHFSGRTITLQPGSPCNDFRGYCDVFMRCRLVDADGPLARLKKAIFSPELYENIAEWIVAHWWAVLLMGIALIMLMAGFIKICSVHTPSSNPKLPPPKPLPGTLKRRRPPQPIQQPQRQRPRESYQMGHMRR
Description: Inhibition of recombinant human C-terminal His10-tagged ADAM10 (Thr214 to Glu672 residues) expressed in baculovirus infected Sf21 cells using McaKPLGL-Dpa-AR-NH2 as substrate by fluorescence spectrophotometric method. A digest of the protocol:
as §1

A short description of data set [11]: Elimination half life in CD-1 mouse brain at 10 mg/kg, ip by UPLC analysis. As to conditions: read-out: beta t1/2. The format is ADME, organism-based. The procedure, abridged:
(§3)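 Male CD-1 mice, 6–7 weeks old, about 30 g, fed and watered ad libitum. Single dose of 10 mg/kg ip or 25 mg/kg sc, given as 100 μL formulation; n = 3 per time point per route. At set times, blood was taken by cardiac puncture with heparinized syringes and spun to plasma. Brains were harvested after transcardiac saline perfusion, weighed and flash-frozen. Brain levels are in pmol/mg tissue.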

Data set [12] can be described thus: Primary phase half life in CD-1 mouse brain at 10 mg/kg, ip by UPLC analysis. The format is ADME, organism-based. As to conditions: read-out: alphat1/2. A digest of the protocol: as §3
The subject of data set [13] is Mus musculus. Description: Time at which plasma concentration stays above in-vitro Ki for ADAM10 in CD-1 mouse at 10 mg/kg, ip by UPLC analysis. Format: ADME, organism-based. As to conditions: in vivo. The procedure, abridged: as §3
The subject of data set [14] is Mus musculus. Put plainly: Time at which brain concentration stays above in-vitro Ki for ADAM10 in CD-1 mouse at 10 mg/kg, ip by UPLC analysis. As to conditions: in vivo. Format: ADME, organism-based. The procedure, abridged: as §3
Data set [15] relates to Mus musculus. Put plainly: Time at which brain concentration stays above in-vitro Ki for ADAM10 in CD-1 mouse at 25 mg/kg, sc by UPLC analysis. Format: ADME, organism-based. As to conditions: in vivo. A digest of the protocol: as §3

Activity calls are given as the source filed them. The calls are words filed in the database; no cut-off is given here.

Sequence of Disintegrin and metalloproteinase domain-containing protein 17 (P78536 whole entry, the tested form may be a part): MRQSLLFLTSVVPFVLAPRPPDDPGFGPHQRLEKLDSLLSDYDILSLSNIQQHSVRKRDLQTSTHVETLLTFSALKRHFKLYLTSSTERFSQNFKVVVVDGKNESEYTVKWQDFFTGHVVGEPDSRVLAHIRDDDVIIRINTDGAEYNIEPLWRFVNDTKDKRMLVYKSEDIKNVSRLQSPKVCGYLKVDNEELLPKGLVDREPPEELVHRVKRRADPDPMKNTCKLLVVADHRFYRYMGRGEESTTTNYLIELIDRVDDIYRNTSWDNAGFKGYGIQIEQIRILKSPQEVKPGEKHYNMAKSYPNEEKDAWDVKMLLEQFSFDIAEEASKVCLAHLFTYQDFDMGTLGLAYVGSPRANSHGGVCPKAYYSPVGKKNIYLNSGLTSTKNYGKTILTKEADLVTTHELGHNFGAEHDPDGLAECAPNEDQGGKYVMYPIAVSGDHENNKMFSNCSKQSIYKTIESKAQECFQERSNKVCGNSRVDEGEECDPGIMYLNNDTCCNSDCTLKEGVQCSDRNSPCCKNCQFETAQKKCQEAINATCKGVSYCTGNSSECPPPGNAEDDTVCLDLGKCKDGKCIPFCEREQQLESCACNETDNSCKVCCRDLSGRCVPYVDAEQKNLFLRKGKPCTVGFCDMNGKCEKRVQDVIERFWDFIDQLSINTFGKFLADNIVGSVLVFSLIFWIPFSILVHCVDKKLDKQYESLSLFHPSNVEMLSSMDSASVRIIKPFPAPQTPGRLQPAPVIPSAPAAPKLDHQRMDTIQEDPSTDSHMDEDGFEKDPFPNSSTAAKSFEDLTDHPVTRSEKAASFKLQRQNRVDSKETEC
Sequence of Neutrophil collagenase (P22894 whole entry, the tested form may be a part): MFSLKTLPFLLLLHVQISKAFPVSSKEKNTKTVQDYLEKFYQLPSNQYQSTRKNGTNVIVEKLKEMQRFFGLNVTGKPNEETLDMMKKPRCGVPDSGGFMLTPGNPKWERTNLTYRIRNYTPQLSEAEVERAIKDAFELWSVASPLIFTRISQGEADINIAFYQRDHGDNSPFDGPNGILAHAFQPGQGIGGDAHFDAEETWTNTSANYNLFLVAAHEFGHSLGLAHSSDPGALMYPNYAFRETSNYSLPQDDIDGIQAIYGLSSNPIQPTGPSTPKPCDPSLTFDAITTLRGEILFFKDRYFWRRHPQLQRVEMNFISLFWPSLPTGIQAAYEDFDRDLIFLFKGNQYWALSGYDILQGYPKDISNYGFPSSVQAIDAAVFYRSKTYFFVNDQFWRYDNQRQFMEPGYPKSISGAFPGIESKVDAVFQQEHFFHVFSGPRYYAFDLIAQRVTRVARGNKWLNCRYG
Sequence of Macrophage metalloelastase (P39900 whole entry, the tested form may be a part): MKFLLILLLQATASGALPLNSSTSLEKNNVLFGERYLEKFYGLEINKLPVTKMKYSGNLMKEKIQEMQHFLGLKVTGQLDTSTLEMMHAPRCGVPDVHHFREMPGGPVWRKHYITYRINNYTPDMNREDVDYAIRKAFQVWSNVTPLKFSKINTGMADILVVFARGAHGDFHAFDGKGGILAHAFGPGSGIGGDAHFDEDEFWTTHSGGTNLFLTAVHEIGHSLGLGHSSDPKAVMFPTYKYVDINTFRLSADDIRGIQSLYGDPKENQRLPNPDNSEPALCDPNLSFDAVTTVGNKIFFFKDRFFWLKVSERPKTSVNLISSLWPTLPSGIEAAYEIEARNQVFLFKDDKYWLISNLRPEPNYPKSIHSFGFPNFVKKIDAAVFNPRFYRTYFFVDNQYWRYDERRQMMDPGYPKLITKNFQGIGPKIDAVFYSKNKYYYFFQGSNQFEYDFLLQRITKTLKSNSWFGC
Sequence of Stromelysin-1 (Homo sapiens) (P08254 100-477 limits assumed): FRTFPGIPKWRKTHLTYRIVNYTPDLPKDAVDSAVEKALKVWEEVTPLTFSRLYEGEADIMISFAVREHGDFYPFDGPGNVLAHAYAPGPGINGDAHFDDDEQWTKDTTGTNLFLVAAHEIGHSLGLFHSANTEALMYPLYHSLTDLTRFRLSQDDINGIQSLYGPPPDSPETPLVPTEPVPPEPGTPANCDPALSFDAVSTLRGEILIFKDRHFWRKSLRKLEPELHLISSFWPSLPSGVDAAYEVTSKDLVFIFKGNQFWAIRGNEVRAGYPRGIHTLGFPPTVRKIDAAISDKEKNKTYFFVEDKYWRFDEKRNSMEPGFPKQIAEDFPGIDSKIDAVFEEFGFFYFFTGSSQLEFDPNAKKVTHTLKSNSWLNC

In the case of `O=C(NO)[C@H]1C[C@H](OC(=O)N2CCCC2)CC[C@@H]1C(=O)N1CCC(c2ccccc2)CC1`, the Ki in data set [1] was found to be 270 nM; in [2], 8700 nM; in [3], 900 nM; in data set [10] it was 73 nM. The inhibition entry in [4] and in [6] was “inactive” each time. In addition, the inhibition came to 2% in data set [5], 25% in data set [7], 19% in data set [8] and 15% in data set [9]. The half-life was found to be 3.4 h in data set [11] and 0.48 h in data set [12]. Moreover, the Time in [13] was 6 h; in data set [14] it was 20 min; in data set [15], 100 min.

One may read the Ki as a measure of affinity in units of concentration, obtained from inhibition or displacement. The term inhibition denotes the drop in the measured response relative to a control, in per cent.
